TRPC6 inh: mouse TRPC6 channel inhibition. Q61143. HEK293-TRPC6, membrane potential dye, ACh-evoked depolarization; stronger effect = lower value. B-score at 10 µM. actives 1.1% (n = 310,000);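 active means B-score under library mean minus 3 SD, initial fluorescence not abnormally high, positive integrated signal ratio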;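 further: B-score derived from integrated fluorescence ratio over the kinetic read; more negative B-score means stronger inhibition of depolarization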
TRPC4 agonist: TRPC4 (mouse) channel activation; Q9QUQ5; HEK293 TRPC4beta/mu-opioid, Fluo4 calcium fluorescence; stronger effect = higher value; B-score at 10 µM; actives 0.49% (n = 310,000); AID 2237;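 active means B-score above 5 SD of library B-scores, and initial fluorescence ratio not above library mean plus 5 SD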;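 further: positive B-score marks a calcium rise read as TRPC4 activation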
Target sequence (Q9QUQ5 whole entry, looked up): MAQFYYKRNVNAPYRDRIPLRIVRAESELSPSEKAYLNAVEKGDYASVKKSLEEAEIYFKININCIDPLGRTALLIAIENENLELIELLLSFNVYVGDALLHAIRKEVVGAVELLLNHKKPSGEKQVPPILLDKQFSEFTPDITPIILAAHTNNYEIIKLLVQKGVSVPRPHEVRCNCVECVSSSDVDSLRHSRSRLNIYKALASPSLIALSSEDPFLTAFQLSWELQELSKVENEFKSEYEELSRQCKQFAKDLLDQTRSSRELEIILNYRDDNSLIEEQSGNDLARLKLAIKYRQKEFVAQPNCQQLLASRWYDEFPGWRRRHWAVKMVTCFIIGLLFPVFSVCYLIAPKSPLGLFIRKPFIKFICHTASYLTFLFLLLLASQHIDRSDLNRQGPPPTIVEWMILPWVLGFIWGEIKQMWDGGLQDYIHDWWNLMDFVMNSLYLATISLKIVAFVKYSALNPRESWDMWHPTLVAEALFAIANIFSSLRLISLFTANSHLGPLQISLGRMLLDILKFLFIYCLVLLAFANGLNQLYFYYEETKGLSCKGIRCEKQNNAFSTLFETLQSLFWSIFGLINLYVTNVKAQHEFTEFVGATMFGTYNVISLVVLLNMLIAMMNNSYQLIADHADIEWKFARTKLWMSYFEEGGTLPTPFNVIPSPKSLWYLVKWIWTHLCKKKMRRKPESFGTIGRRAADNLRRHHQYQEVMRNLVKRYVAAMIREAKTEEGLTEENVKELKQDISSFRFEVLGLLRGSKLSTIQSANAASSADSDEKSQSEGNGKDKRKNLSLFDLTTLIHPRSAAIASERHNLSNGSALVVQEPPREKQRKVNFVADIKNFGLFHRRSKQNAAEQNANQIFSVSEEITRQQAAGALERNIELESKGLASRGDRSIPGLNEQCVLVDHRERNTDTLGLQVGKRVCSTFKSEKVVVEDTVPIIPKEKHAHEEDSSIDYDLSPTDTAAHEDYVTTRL
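system = HEK293 cells stably co-expressing mouse TRPC4beta and mu-opioid receptor | schedule = Fluo4 dye loading 45 min at room temperature, 110 s recording | measure = B-scored integrated calcium fluorescence ratio | signal = Fluo4 calcium-sensitive dye fluorescence, kinetic, 1 Hz baseline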
TRPC4 inh: blocks the mouse TRPC4 cation channel; Q9QUQ5; B-score at 10 µM; actives 0.39% (n = 300,000); HEK293 TRPC4beta/mu-opioid, DAMGO-evoked Fluo4 calcium flux; stronger effect = lower value; AID 2247;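 active means B-score over 3 SD under the library average, no early fluorescence shift, positive overall ratio signal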
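Assay system – HEK293 line stably carrying TRPC4beta and mu-opioid receptor · Doses – single dose · Detection – Fluo4 calcium-dye fluorescence, kinetic read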
TRPC4 potent: TRPC4 (mouse) allosteric potentiation; actives 0.42% (n = 310,000); B-score at 10 µM; HEK293 TRPC4beta/mu-opioid, DAMGO EC20, Fluo-4 Ca2+ flux; stronger effect = higher value;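 active means B-score of calcium response area above 5 SD of library B-scores, with initial fluorescence ratio within 5 SD of library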;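 further: B-score of integrated fluorescence ratio over time as area under calcium response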
TRPC6 activator: mouse TRPC6 channel activation; B-score at 10 µM; AID 2550; HEK293-TRPC6 membrane potential dye fluorescence; stronger effect = higher value; Q61143; actives 0.13% (n = 310,000);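 active means B-score of the integrated fluorescence ratio above library mean plus 3 SD, and starting fluorescence ratio within library mean plus 5 SD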;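 further: higher score means more depolarization so channel activation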
TRPC4 sel inh 2: mouse TRPC4 off-target activity of TRPC6 inhibitors, second screen; HEK293 TRPC4/MOR, membrane potential dye fluorescence; channel activated by saturating DAMGO dose; shares compounds with TRPC6 inh; inhibition, % at 10 µM; actives 42% (n = 920);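 active means compounds whose fluorescence signal differed from control wells by over 3 SD, either direction, in both duplicate plates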
TRPC4 spec: tests whether TRPC6 inhibitors also affect mouse TRPC4; AID 2777; shares compounds with TRPC6 inh; actives 61% (n = 920); activity change, negative = inhibition, % at 10 µM; HEK293 TRPC4/mu-opioid, membrane potential fluorescence;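 active means rise or fall in signal beyond 3 SD of buffer-only wells in both replicate plates, either sign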;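 further: integrated kinetic ratio of fluorescence range over baseline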
HEK293 MPD ctr 2-1: second counter-screen for TRPC6 inhibitors: parental HEK293 cells. actives 31% (n = 920). AID 2779. parental HEK293 membrane potential dye fluorescence; maximal acetylcholine challenge after compound addition. shares compounds with TRPC6 inh. signal change vs control, % at 10 µM;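 active means membrane potential signal moving either way by over 3 SD of the maximum-effect control, in both duplicate plates, meaning non-specific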
HEK293 MPD ctr-1: checks TRPC6 inhibitor effects in parental HEK293 cells | shares compounds with TRPC6 inh | parental HEK293 membrane potential dye fluorescence | membrane potential signal change, % at 10 µM | actives 60% (n = 920) | AID 2780;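 active means membrane potential signal shifting up or down by more than 3 SD of buffer-only wells, on both duplicate plates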
HEK293 MPD ctr-2: counter-screen for TRPC6 modulators: effect in parental HEK293 cells | shares compounds with TRPC6 inh | membrane potential dye fluorescence | membrane potential signal change, % at 10 µM | actives 51% (n = 2,400) | AID 488924;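 active means membrane potential signal moves up or down beyond 5 SD from buffer-only wells, on both duplicate plates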
HEK293 MPD ctr 2-2: parental HEK293 nonspecific activity of TRPC6 modulators, second screen; membrane potential dye fluorescence; after compound, maximal acetylcholine stimulation; shares compounds with TRPC6 inh; AID 488926; inhibition, % at 10 µM; actives 14% (n = 2,400);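 active means membrane potential signal drops by more than 5 SD from the mean control signal, in both duplicate plates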;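 further: plate controls were acetylcholine ECmax control wells for no effect and buffer only wells for full effect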
TRPC4 ctr mod: tests whether TRPC6 modulators also affect mouse TRPC4. actives 69% (n = 2,400). percent change from control (negative = decrease, positive = increase), % at 10 µM. AID 488927. HEK293 TRPC4/mu-opioid, membrane potential fluorescence. shares compounds with TRPC6 inh;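 active means membrane potential signal moved up or down beyond 5 SD of buffer control wells, in both duplicate plates, actives on both sides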;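 further: plate controls were assay buffer wells for no effect and DAMGO maximal-effect wells for full effect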
TRPC4 ctr inh 2: second selectivity test of TRPC6 modulators against mouse TRPC4; shares compounds with TRPC6 inh; HEK293 TRPC4/mu-opioid, membrane potential dye fluorescence; stimulated with maximal-effect DAMGO; inhibition, % at 10 µM; actives 55% (n = 2,400);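 active means drop in membrane potential signal beyond 5 SD of the control wells in both duplicate plates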;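 further: TRPC4 counter screen for TRPC6 hits run under conditions tuned for TRPC6 not TRPC4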
TRPC6 block conf: confirmation of mouse TRPC6 inhibitors; actives 43% (n = 3,300); inhibition, % at 10 µM; HEK293-TRPC6, membrane potential dye, ACh-evoked depolarization; AID 488960; shares compounds with TRPC6 inh;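 active means fluorescence ratio falls more than 5 SD below the full-stimulation control mean, in both duplicate runs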;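 further: integrated fluorescence ratio of peak minus minimum over baseline after agonist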
TRPC6 act confirm: confirmation of mouse TRPC6 activators | shares compounds with TRPC6 inh | HEK293-TRPC6 membrane potential dye fluorescence, FDSS | activation, % at 10 µM | actives 11% (n = 2,800) | AID 488961;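 active means ratio signal rise beyond 5 SD above unstimulated control wells' mean, seen in both duplicate runs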;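 further: plate controls were buffer EC0 wells for no effect and acetylcholine ECmax response for full effect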
The depositor's hits bear a star; i = inactive; / = no result shown. A selection: hits, their analogues and other compounds. The true share with any hit is near 2.3%.

SMILES	TRPC6 inh	TRPC4 agonist	TRPC4 inh	TRPC4 potent	TRPC6 activator	HEK293 MPD ctr-2	HEK293 MPD ctr 2-2	TRPC4 ctr mod	TRPC4 ctr inh 2	TRPC6 block conf	TRPC6 act confirm	others
Cc1cc(=O)oc2c(C)c(OCC(=O)NCCCn3ccnc3)ccc12	-6.6*	i	i	i	i	-192%*	i	-32%*	30%*	i	i
C=CCN(CC(=O)NC1CCCC1)C(=O)C(=O)Nc1ccc2c(c1)OCCO2	i	i	i	i	i	/	/	/	/	/	/
OCCNc1nc(NCc2ccccc2)c2ccccc2n1	i	i	-6*	i	i	/	/	/	/	/	/
Cc1cc(C)n2[nH]c(=O)c(N=Nc3ccc(S(N)(=O)=O)cc3)c2n1	-15*	i	i	i	i	-397%*	102%*	-60%*	68%*	79%*	i
O=C(COc1ccccc1)NCCSc1ccccc1	-5.8*	i	i	i	i	i	i	8.5%*	i	i	/
COC1CCCN(Cc2cn(C)nc2-c2ccc(Oc3ccccc3)cc2)C1 (stereo not given)	i	i	i	i	i	/	/	/	/	/	/
CC(C)(C)NCc1cc(Br)ccc1OCc1cccs1	-11*	i	i	i	i	/	/	/	/	99%*	/	TRPC4 sel inh 2=39%*;TRPC4 spec=64%*;HEK293 MPD ctr 2-1=i;HEK293 MPD ctr-1=36%*
CN(C)CCCN(C(=O)c1ccco1)c1nc2c(F)cccc2s1	-9.8*	i	i	i	i	/	/	/	/	107%*	i	TRPC4 sel inh 2=18%*;TRPC4 spec=-32%*;HEK293 MPD ctr 2-1=26%*;HEK293 MPD ctr-1=-300%*
Cc1cc(C)c2nc3sc(C(=O)N4CCOCC4)c(N)c3cc2c1	-5*	i	i	i	23*	900%*	83%*	189%*	i	i	297%*
CCOC(=O)N1CCN(C(=O)c2ccc3nc(N4CCC(C)CC4)sc3c2)CC1	-12*	i	i	i	13*	114%*	i	21%*	i	113%*	160%*
COc1ccc(S(=O)(=O)Nc2ccccc2C(=O)NCc2ccco2)cc1	i	i	i	i	i	/	/	/	/	/	/
Cc1cccc(-c2nsc(SCC(=O)Nc3nccs3)n2)c1	-5.7*	i	i	i	i	i	i	i	i	i	i
N#CC(C#N)=Cc1cccn1-c1ccc(C(=O)O)cc1	i	i	i	i	i	/	/	/	/	/	/
O=C(c1cccc(C(F)(F)F)c1)C1CCCN(Cc2cccn2-c2ccccn2)C1 (stereo not given)	-7.5*	i	-5*	i	i	/	/	/	/	57%*	i	TRPC4 sel inh 2=35%*;TRPC4 spec=18%*;HEK293 MPD ctr 2-1=i;HEK293 MPD ctr-1=14%*
CS(=O)(=O)c1ccccc1-c1nnc(NC(=O)c2ccc(S(=O)(=O)N3CCCC3)cc2)o1	i	i	i	i	i	/	/	/	/	/	/
COc1nc(-c2cccc([N+](=O)[O-])c2)nc2ccccc12	i	i	i	i	i	/	/	/	/	/	/
Cc1ccc(C(=O)c2c3ccc(C(F)(F)F)cc3[n+]([O-])n2CCCN)cc1	-8.1*	i	i	i	i	/	/	/	/	76%*	i	TRPC4 sel inh 2=50%*;TRPC4 spec=-12%*;HEK293 MPD ctr 2-1=i;HEK293 MPD ctr-1=-158%*
O=C(c1ccc2oc(CCCc3ccccc3)nc2c1)N1CCCC1	i	i	i	i	i	/	/	/	/	/	/
CN(C)CCCN(C(=O)c1ccc2c(c1)CCCC2)c1nc2cc3c(cc2s1)OCO3	i	i	i	i	i	/	/	/	/	/	/
CC1CN(S(=O)(=O)c2ccc(C(=O)N(CCCN(C)C)c3nc4c(Cl)cccc4s3)cc2)CC(C)O1 (stereo not given)	-7.5*	i	i	i	i	i	i	-14%*	68%*	i	i
Cc1cc(N2C(=O)C3CCC(c4ccccc4)CC3C2=O)no1 (stereo not given)	i	i	i	i	i	/	/	/	/	/	/
CC(C)(C)c1nnc(NC(=O)Cc2ccccc2[N+](=O)[O-])s1	-6.4*	i	i	i	i	i	i	i	i	i	i
COc1ccccc1Nc1nc(N)nc(CN2CCC(Cc3ccccc3)CC2)n1	-6.5*	i	i	i	i	100%*	i	i	84%*	47%*	/
N=c1oc2cc(O)ccc2cc1C(=O)Nc1ccc(Cl)cc1	i	i	i	i	i	/	/	/	/	/	/
NS(=O)(=O)c1ccc(NC(=O)CN2CCCN(S(=O)(=O)c3ccc(F)cc3)CC2)cc1	i	i	i	i	i	/	/	/	/	/	/
O=C(NCCNC(=O)c1cccc(O)c1)c1cccc(O)c1	i	i	i	i	i	/	/	/	/	/	/
N=c1c(-c2nc3ccccc3[nH]2)cc(C(=O)c2cccs2)nn1-c1ccccc1	-7.7*	i	i	i	i	/	/	/	/	68%*	i	TRPC4 sel inh 2=58%*;TRPC4 spec=-14%*;HEK293 MPD ctr 2-1=i;HEK293 MPD ctr-1=-179%*
